Here are results for eleven molecules from publication PMC5830699 (ACS Omega, 2018).

One data set deals with Hydrogenivirga spp. MraY. The data set is classed as biochemical. The following applies: for IC50: read-out: MraY inhibition IC50.
Another data set relates to C. difficile ATCC 43596. As to the kind of experiment: microbe, parasite or virus in culture. The format is cell-based, Clostridium difficile. To be noted: for MIC: Clostridioides difficile, ATCC43596, read-out: C. difficile ATCC 43596 MIC.
The target in the next data set is T1, E. coli WecA (Escherichia coli, UniProt P0AC78).
T1 sequence (P0AC78 1-367): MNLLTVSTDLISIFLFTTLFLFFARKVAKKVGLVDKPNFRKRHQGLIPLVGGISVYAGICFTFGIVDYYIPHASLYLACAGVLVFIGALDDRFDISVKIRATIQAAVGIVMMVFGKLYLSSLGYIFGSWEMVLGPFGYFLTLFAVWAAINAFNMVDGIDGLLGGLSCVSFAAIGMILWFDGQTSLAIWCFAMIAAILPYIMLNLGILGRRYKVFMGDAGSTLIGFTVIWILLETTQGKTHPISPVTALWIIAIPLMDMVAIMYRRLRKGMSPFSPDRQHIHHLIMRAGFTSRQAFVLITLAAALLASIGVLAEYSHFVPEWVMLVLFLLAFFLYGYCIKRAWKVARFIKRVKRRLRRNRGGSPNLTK
As to the kind of experiment: biochemical. The format is biochemical.

Data set [1] deals with C. difficile (ATCC 43596) spores. As to the kind of experiment: C. difficile spore viability / outgrowth assay. The data set is classed as cell-based, Clostridium difficile. The following applies: 24 h treatment, taurocholate agar.
The next data set relates to sheep blood. As to the kind of experiment: Hemolysis assay. The data set is classed as cell-based. The following applies: for IC50: read-out: hemolysis IC50, sheep blood.
Data set [2] has as its system Staphylococcus pneumoniae. The format is cell-based.
The test system of data set [3] is Clostridium perfringens (ATCC 13124). Briefly: microbe, parasite or virus in culture. The format is cell-based. The following applies: ATCC13124, read-out: MIC Clostridium perfringens.
Data set [4] relates to all Gram-negative bacteria tested. The format is cell-based.
The subject of data set [5] is Bacillus subtilis (ATCC 6051). Briefly: microbe, parasite or virus in culture. To be noted: ATCC6051, read-out: MIC Bacillus subtilis. The data set is classed as cell-based.
The target in the next data set is T2, M. smegmatis WecA (Mycolicibacterium smegmatis, UniProt A0R211).
T2 sequence (A0R211 1-406): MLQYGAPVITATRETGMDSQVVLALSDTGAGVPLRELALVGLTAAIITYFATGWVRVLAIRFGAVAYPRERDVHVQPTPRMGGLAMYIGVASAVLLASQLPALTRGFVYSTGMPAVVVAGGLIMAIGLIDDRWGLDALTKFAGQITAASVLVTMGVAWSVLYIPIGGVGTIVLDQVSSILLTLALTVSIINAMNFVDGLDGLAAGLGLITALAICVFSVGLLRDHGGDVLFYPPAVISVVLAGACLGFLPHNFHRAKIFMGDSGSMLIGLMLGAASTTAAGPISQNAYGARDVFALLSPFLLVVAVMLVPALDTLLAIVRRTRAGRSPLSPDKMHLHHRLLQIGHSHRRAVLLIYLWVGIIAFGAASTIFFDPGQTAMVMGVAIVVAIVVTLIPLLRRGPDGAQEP
As to the kind of experiment: WecA inhibition assay. The format is biochemical.

For a further data set, the system named is Staphylococcus aureus. The data set is classed as cell-based.
For the next data set, the system named is Vero cells. Briefly: Vero cell cytotoxicity. The format is cell-based, African green monkey. The gist of the method:
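Vero cells (ATCC CCL-81) grown in flasks, then seeded into 96-well plates in Eagle's minimum essential medium with 10% FBS and penicillin–streptomycin. Test compound stock was 1 mg per 100 μL in PEG 300–water (1/1). Serial dilutions spanning 0.78–200 μg/mL were added, with known-toxicity control compounds on every plate. After incubation, cytotoxicity was read by MTT.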

The subject of a further data set is Lactobacillus spp. The data set is classed as cell-based.
A further data set in a line: Water solubility. The format is physicochemical.
The subject of the next data set is vegetative C. difficile. The following applies: cited from earlier work.
For data set [6], the system named is C. difficile spore outgrowth. To be noted: high concentrations; cited from earlier work.
In a further data set the target is T3, M. jannaschii AglH (Methanocaldococcus jannaschii, UniProt Q58513).
T3 sequence (Q58513 1-301): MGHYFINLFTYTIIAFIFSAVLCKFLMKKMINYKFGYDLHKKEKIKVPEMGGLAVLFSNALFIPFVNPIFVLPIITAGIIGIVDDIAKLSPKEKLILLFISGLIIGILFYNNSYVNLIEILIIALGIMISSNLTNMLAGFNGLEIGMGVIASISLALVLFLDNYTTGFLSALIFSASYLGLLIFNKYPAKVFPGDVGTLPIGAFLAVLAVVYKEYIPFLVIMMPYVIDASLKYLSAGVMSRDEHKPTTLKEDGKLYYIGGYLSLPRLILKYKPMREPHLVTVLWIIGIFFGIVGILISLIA
Briefly: AglH counterselection assay. The format is biochemical. The following applies: read-out: AglH inhibition IC50, M. jannaschii AglH.

≈ marks a conversion by molar mass, not a printed value. Where “and” joins values, the source holds several entries; their conditions need not be identical. Equal entries are not always repeated. Entries after “also recorded” stand apart in the source; their conditions may differ. Where two headings read alike, the source gives them in different places.

With `CN(CCCN)[C@H](C(=O)O)[C@@H](O[C@@H]1O[C@H](CN)[C@@H](O)[C@H]1O)[C@H]1O[C@@H](n2ccc(=O)[nH]c2=O)C(O)C1O` (stereo partly drawn) [compound 5, FR-900493-5′R,6′S-Diastereomer], in the data set on Hydrogenivirga spp. MraY, the half-maximal inhibitory concentration (IC50) – broadly, the concentration that gives 50% inhibition – is greater than 100 µM. Besides, the MIC in the data set on C. difficile ATCC 43596 was greater than 25 µg/mL.
For `CN(CCCN)[C@@H](C(=O)O)[C@@H](O[C@@H]1O[C@H](CN)[C@@H](O)[C@H]1O)[C@H]1O[C@@H](n2ccc(=O)[nH]c2=O)C(O)C1O` (stereo partly drawn) [compound 6, FR-900493-5′R, 6′R-Diastereomer], in that order: greater than 100 µM and greater than 25 µg/mL.
As for `CN(CCCN)[C@H](C(N)=O)[C@H](O[C@@H]1O[C@H](CN)[C@@H](O)[C@H]1O)[C@H]1O[C@@H](n2ccc(=O)[nH]c2=O)C(O)C1O` (some centres unmarked) [compound 7, FR-900493-Amide], the “WecA inhibitory activity (in words)” value at E. coli WecA is reported as “equal to that of 1”. Also, in the data set with Hydrogenivirga spp. MraY, the “MraY inhibitory activity (in words)” value is listed as “equal to that of 1” and the 50% inhibitory concentration (IC50) worked out at 25 ± 9.67 µM. Also, the MIC in the data set on C. difficile ATCC 43596 is greater than 25 µg/mL.
As to `NCCCN[C@H](C(N)=O)[C@H](O[C@@H]1O[C@H](CN)[C@@H](O)[C@H]1O)[C@H]1O[C@@H](n2ccc(=O)[nH]c2=O)C(O)C1O` (some centres unmarked) [compound 8, De N-Methyl FR-900493], on E. coli WecA, the IC50 is greater than 100 µM and the “WecA inhibitory activity (in words)” value is reported as “completely lost”. Moreover, in the data set with Hydrogenivirga spp. MraY, the “MraY inhibitory activity (in words)” value is given as “completely lost” and the 50% inhibitory concentration (IC50) was greater than 100 µM. Moreover, the MIC in the data set with C. difficile ATCC 43596 is greater than 25 µg/mL.
Turning to `NC[C@H]1O[C@@H](O[C@@H]([C@H](NCCCC(=O)NCc2ccc(N3CCC(Oc4ccc(OC(F)(F)F)cc4)CC3)cc2)C(N)=O)[C@H]2O[C@@H](n3ccc(=O)[nH]c3=O)C(O)C2O)[C@H](O)[C@@H]1O` (some centres unmarked) [compound 11], in [1] (2× MIC), the “outgrowth of C. difficile spores (in words)” value (from here on “outgrowth … (in words)”) was “prevented the outgrowth; also recorded: inhibited the outgrowth”. For the same molecule, the “induction of hemolysis (in words)” value with sheep blood (at 100 μM concentration) is “does not induce hemolysis”. Further, the half-maximal inhibitory concentration (IC50) in the data set with sheep blood (listed as UT-17460 (11)) is 206 ± 4.33 µM; at M. smegmatis WecA, 0.25 µM; in the data set with Vero cells (Chlorocebus sabaeus, Vero, read-out: Vero cells IC50, cytotoxicity, MTT), 65 ± 4.65 µM. For the same molecule, the “growth inhibition of Staphylococcus pneumoniae” value in data set [2] was greater than 25.0 µg/mL. Besides, the values for the MIC (in data set [3]; in [5]; with C. difficile ATCC 43596) were 3.1 µg/mL (≈ 3.52 µM), 1.6 µg/mL (≈ 1.81 µM) and 3.25 µg/mL (≈ 3.69 µM), respectively. For the same molecule, in data set [4], the “growth inhibition of all Gram-negative bacteria tested” value is greater than 25.0 µg/mL. The “growth inhibition of Staphylococcus aureus” value in the data set with Staphylococcus aureus was greater than 25.0 µg/mL. Also, the “cytotoxicity against Vero cells of 11 relative to 10” value in the data set with Vero cells (less cytotoxic than 10) is “approximately 8 times”. The “growth inhibition of Lactobacillus spp.” value with Lactobacillus spp. was greater than 25.0 µg/mL. Also, the “water solubility of 11 relative to 10” value in the data set “Water solubility” (greater than 10) is 200 times. Also, the solubility (as a rule, the dissolved amount per volume that the medium holds) in “Water solubility” (water) was 22 mg/mL (≈ 24900 µM). The “C. difficile ATCC 43596 MIC” value in the data set with C. difficile ATCC 43596 worked out at 3.25 ± 4.40 µg/mL. Also, the “anti-C. difficile activity in library screen” value in the data set with C. difficile ATCC 43596 is recorded as “displayed anti-C. difficile activity”.
As for `CN(CCCC(=O)NCc1ccc(N2CCC(Oc3ccc(OC(F)(F)F)cc3)CC2)cc1)[C@H](C(N)=O)[C@H](O[C@@H]1O[C@H](CN)[C@@H](O)[C@H]1O)[C@H]1O[C@@H](n2ccc(=O)[nH]c2=O)C(O)C1O` (some centres unmarked) [compound 12], the “MraY inhibitory activity relative to FR-900493 (1)” value in the data set with Hydrogenivirga spp. MraY was greater than 3 fold. Further, in the data set with C. difficile ATCC 43596, the “anti-C. difficile activity in library screen” value is given as “displayed anti-C. difficile activity” and the MIC is 50 ± 5.81 µg/mL (≈ 55.8 µM).
Consider `CCc1c(Cl)c(O)c(Cl)c(O)c1C(=O)O[C@H]1[C@H](O)[C@H](OC)[C@H](OC/C2=C\C=C\C[C@H](O)/C(C)=C/[C@H](CC)[C@@H](O[C@@H]3OC(C)(C)[C@@H](OC(=O)C(C)C)[C@H](O)[C@@H]3O)/C(C)=C/C(C)=C/C[C@@H]([C@@H](C)O)OC2=O)O[C@@H]1C` [fidaxomicin], for which the MIC90 (in general, an inhibitory concentration at the 90% level, which refers to growth in some studies and to a panel of isolates in others) in the data set on vegetative C. difficile was 0.5 µg/mL (≈ 0.473 µM). In data set [6], the “concentration inhibiting C. difficile spore outgrowth” value is 4.0 to 14 µg/mL.
As to `CC(=O)NC[C@H]1CN(c2ccc(N3CCOCC3)c(F)c2)C(=O)O1` [linezolid], in data set [1] (5× MIC), the “outgrowth … (in words)” value was “did not inhibit the spore outgrowth”.
Consider `Cc1ncc([N+](=O)[O-])n1CCO` [metronidazole], for which the “outgrowth … (in words)” value in [1] (5× MIC) is on record as “did not inhibit the spore outgrowth”.
With `CN[C@H](CC(C)C)C(=O)N[C@H]1C(=O)N[C@@H](CC(N)=O)C(=O)N[C@H]2C(=O)N[C@H]3C(=O)N[C@H](C(=O)N[C@H](C(=O)O)c4cc(O)cc(O)c4-c4cc3ccc4O)[C@H](O)c3ccc(c(Cl)c3)Oc3cc2cc(c3O[C@@H]2O[C@H](CO)[C@@H](O)[C@H](O)[C@H]2O[C@H]2C[C@](C)(N)[C@H](O)[C@H](C)O2)Oc2ccc(cc2Cl)[C@H]1O` [vancomycin, reference compound], the “outgrowth … (in words)” value in data set [1] (5× MIC) is listed as “did not inhibit the spore outgrowth”. Besides, the half-maximal inhibitory concentration (IC50) on E. coli WecA and in the data set with Hydrogenivirga spp. MraY was greater than 50 µM throughout. For the same molecule, the MIC in the data set with C. difficile ATCC 43596 turned out to be 2.5 µg/mL (≈ 1.73 µM).
In the case of tunicamycin [reference compound], the figures for the IC50 in the data set with sheep blood and at M. jannaschii AglH were 15 ± 7.83 µM and 13.3 ± 8.1 µM, respectively. Moreover, the “C. difficile ATCC 43596 MIC” value with C. difficile ATCC 43596 is >25.0 µg/mL and >50.0 µg/mL.
